T cruzi growth-1 – T. cruzi intracellular proliferation inhibitors, primary screen, cell-based, beta-gal Tulahuen parasites, NIH3T3 host, luminescence; T. cruzi beta-gal in NIH3T3, GalScreen luminescence, 90 h; inhibition, % at 8.34 µM; 77,000 compounds, 5.9% hits; AID 624255, 2012;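 active = mean inhibition above about 93%, with at least 55% of replicates each passing it, limit read from the data, passing the limit was not always enough; inconclusive = only one of those two conditions holds; inactive = neither condition holds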
Pf Dd2 inh – P. falciparum Dd2 growth inhibitors, primary screen, SYBR Green fluorescence, single dose replicates | 72 h; active compounds read low | activity change, % at 10 µM | 94,000 compounds, 2.3% hits; in the data active = activity change below about -80%; inconclusive = no clear call, values can overlap the other calls
IDH1 mut inh – inhibitors of IDH1 R132H reductase, primary screen, biochemical, plate reader, single point; Isocitrate dehydrogenase [NADP] cytoplasmic (Homo sapiens), O75874; diaphorase/resazurin fluorescence, 60 min; inhibition, % at 10 µM; 70,000 compounds, 0.18% hits; in the data active = inhibition above about 34%; inconclusive = no clear call, values can overlap the other calls; inactive = below about 11%;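 also: 0% = DMSO and 100% = no enzyme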
Target sequence (O75874 whole entry R132H): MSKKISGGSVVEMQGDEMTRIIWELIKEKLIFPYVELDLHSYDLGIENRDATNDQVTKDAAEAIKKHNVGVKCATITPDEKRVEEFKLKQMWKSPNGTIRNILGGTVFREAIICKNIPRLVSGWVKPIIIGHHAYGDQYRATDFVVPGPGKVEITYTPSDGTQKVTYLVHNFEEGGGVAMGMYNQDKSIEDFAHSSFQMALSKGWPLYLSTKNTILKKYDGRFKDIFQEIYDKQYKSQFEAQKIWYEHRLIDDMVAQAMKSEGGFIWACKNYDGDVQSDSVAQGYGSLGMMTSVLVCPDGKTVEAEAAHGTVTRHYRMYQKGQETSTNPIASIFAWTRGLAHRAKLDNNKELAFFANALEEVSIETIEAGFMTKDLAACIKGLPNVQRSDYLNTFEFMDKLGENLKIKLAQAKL
GASC1 inh – inhibitors of GASC-1 (KDM4C) histone demethylase, primary screen, biochemical, single concentration HTS; GST-KDM4C 2-372, H3K9me3 peptide, LANCE TR-FRET; inhibition, % at 12.5 µM; 96,000 compounds, 0.15% hits; AID 720574, 2013;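 active = mean replicate inhibition above about 25%, with at least 55% of replicates also reaching it, limit read from the data, passing the limit was not always enough; inconclusive = only one of those two conditions met; inactive = neither condition met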
Target sequence (Q9H3R0 2-372 limits assumed): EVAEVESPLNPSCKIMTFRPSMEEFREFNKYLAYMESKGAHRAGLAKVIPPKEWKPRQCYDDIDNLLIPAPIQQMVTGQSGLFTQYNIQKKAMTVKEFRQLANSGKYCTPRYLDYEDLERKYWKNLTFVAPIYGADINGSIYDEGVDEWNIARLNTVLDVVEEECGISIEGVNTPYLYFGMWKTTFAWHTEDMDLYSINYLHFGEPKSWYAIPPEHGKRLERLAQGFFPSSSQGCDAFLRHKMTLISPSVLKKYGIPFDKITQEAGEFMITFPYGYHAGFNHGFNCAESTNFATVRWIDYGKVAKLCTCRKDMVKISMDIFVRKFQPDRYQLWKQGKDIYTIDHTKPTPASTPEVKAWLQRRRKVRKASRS
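Material: GST-tagged GASC-1 (JMJD2C) catalytic fragment, aa 2-372 / Quantity: enzyme final amount 10 nM / Medium: HEPES buffer, pH 7.5, plus ascorbate / Doses: one test concentration per compound / Incubation: 30 min reaction, 60 min detection, RT / Measured by: LANCE TR-FRET / Read-out: inhibition from TR-FRET ratio decrease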
T cruzi growth-2 – T. cruzi intracellular proliferation inhibitors, confirmation, cell-based, NIH3T3 host, beta-gal parasite, luminescence, cherry-pick; T. cruzi beta-gal in NIH3T3, GalScreen luminescence, 90 h; shares compounds with T cruzi growth-1; AID 651739, 2012; 5,600 compounds, 72% hits; inhibition, % at 8.35 µM;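 active = mean replicate inhibition above about 95% and at least 55% of replicates individually reaching it, limit read from the data; inconclusive = only one of the two criteria is met; inactive = neither criterion is met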
T cruzi growth-3 – inhibitors of intracellular T. cruzi replication, confirmation, NIH3T3 host cells, beta-gal parasites, cherry-pick, set 2; shares compounds with T cruzi growth-1; T. cruzi beta-gal in NIH3T3, GalScreen luminescence, 90 h; inhibition, % at 2.09 µM; 5,600 compounds, 21% hits; AID 651740, 2012;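 active = mean inhibition above about 95%, with at least 55% of replicates also reaching it, limit read from the data; inconclusive = meets just one of the two conditions; inactive = meets neither condition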;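 also: plate controls were neutral control median for no effect and positive control median for full effect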
NIH3T3 tox – cytotoxicity in mouse NIH/3T3 fibroblasts, confirmation, cytotoxicity control for T. cruzi proliferation inhibitor project, cell-based, cherry-pick, single point | AID 651742, 2012 | 5,600 compounds, 14% hits | NIH/3T3 viability, CellTiter-Glo ATP luminescence, 90 h | shares compounds with T cruzi growth-1 | cytotoxicity (signal decrease), % at 8.35 µM;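 active = mean signal decrease across replicates above about 35% based on untreated-well scatter, with enough replicates individually passing, limit read from the data; inconclusive = no rule stated though some were filed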;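 also: 0% = median of neutral control wells and 100% = median of positive control wells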
NIH3T3 tox 2 – NIH/3T3 fibroblast cytotoxicity, confirmation, cytotoxicity control, cell-based, cherry-pick, single point, set 2 | shares compounds with T cruzi growth-1 | NIH/3T3 viability, CellTiter-Glo ATP luminescence, 90 h | inhibition, % at 24.9 µM | 5,600 compounds, 56% hits | AID 651744, 2012;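 active = mean loss of cell viability signal at or above a set limit, and enough replicates individually reaching it; inconclusive = meets only the mean limit or only the replicate share; inactive = meets neither condition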;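 also: 0% = median of neutral control wells and 100% = median of positive control wells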
The depositor's hits bear a star; ? = inconclusive; · = no result shown; ! = a repeat was not active. In the library only some 5.9% were active in any assay of this set; here they are far more common.

SMILES	T cruzi growth-1	Pf Dd2 inh	IDH1 mut inh	GASC1 inh	T cruzi growth-2	T cruzi growth-3	NIH3T3 tox	NIH3T3 tox 2
COC(=O)c1ccccc1NC(=O)c1ccc(NS(=O)(=O)c2cccc3cccnc23)cc1	·	·	0.0	·	·	·	·	·
C[C@@H]1CN([C@H](C)CO)S(=O)(=O)c2ccc(-c3ccncc3)cc2O[C@@H]1CN(C)Cc1ccccc1	88.1	-31.1	0.6	1.9	·	·	·	·
CC(C)CNc1nc(SCC(N)=O)nc(N2CCOCC2)n1	·	·	-0.1	·	·	·	·	·
C[C@@H]1CN([C@@H](C)CO)C(=O)c2cc(NC(=O)Nc3ccc(F)cc3)ccc2O[C@@H](C)CCCCO[C@H]1CN(C)C(=O)c1ccccc1	68.5	54.2	-1.5	-0.7	·	·	·	·
CN(CC(=O)Nc1ccc(Nc2ccccc2)cc1)S(=O)(=O)c1ccccc1	·	·	0.1	·	·	·	·	·
Cc1ccc(S(=O)(=O)N(C)C[C@@H]2OCCCC[C@H](C)Oc3ccc(NS(=O)(=O)c4ccc(Cl)cc4)cc3C(=O)N([C@@H](C)CO)C[C@@H]2C)cc1	117.6*	-41.2	2.6	-1.4	103.8*	115.3*	-5.2	-18.1
COc1ccc(C#Cc2ccc([C@H]3[C@@H](CO)N4CCCCN(C(=O)Nc5cccc(F)c5)C[C@@H]34)cc2)cc1	112.2*	0.9	·	-3.6	100.9*	108.7*	23.3	18.2
C[C@@H]1CN([C@H](C)CO)S(=O)(=O)c2ccc(-c3ccncc3)cc2O[C@H]1CN(C)C	23.6	24.8	1.5	3.8	·	·	·	·
Cc1ccc2oc(-c3ccc(NC(=O)Cn4c(=O)oc5ccccc54)cc3)nc2c1	·	·	1.5	·	·	·	·	·
C[C@H](CO)N1C[C@H](C)[C@H](CN(C)Cc2ccc(C(F)(F)F)cc2)OCc2cn(nn2)CCCC1=O	?	-17.4	1.7	1.4	63.7	-7.9	0.7	4.5
O=C(C[C@H]1C[C@H]2c3cc(NC(=O)NC4CCCCC4)ccc3O[C@H]2[C@@H](CO)O1)NCc1ccccc1	97.4*	0.0	0.2	-2.9	58.7	9.9	12.9	8.4
C[C@@H]1CN([C@@H](C)CO)S(=O)(=O)c2ccc(Br)cc2O[C@H]1CN(C)Cc1ccccn1	106.7*!	19.5	-2.6	0.3	88.7	17.3	4.6	52.7*
Cc1cc(C(=O)CSc2nnc3sc4ccccc4n23)c(C)n1Cc1ccccc1	·	·	-0.7	·	·	·	·	·
Cc1ccccc1-c1ccc([C@H]2[C@H](CO)N3CCCCN(S(C)(=O)=O)C[C@@H]23)cc1	108.9*	16.7	·	13.8	95.8*	65.5	29.2	35.5*
COc1ccc(NC(=O)Nc2ccc3c(c2)C(=O)N([C@@H](C)CO)C[C@H](C)[C@@H](CN(C)S(=O)(=O)c2ccc(Cl)cc2)OCCCC[C@@H](C)O3)cc1	106.7*	-79.8	5.0	-0.5	108.7*	112.1*	0.7	18.2
CC(C)CC#Cc1ccc2c(c1)O[C@@H](CN(C)C(=O)Cc1cccnc1)[C@@H](C)CN([C@@H](C)CO)S2(=O)=O	·	-32.3	13.3	-0.2	·	·	·	·
NC(=S)c1cc(-c2ccccc2)c(C(F)(F)F)s1	·	·	-0.5	·	·	·	·	·
CCCN1[C@@H]2c3ccc(C4=CCCC4)c(=O)n3C[C@@H]2[C@@H](CO)[C@@H]1C(=O)NCc1cccc(OC)c1	101.4*	-8.3	·	-1.2	73.1	-36.5	19.5	?
O=S(=O)(Cc1ccccc1)N1CCCCN2[C@H](C1)[C@@H](c1ccc(-c3cncnc3)cc1)[C@@H]2CO	?	-10.2	·	0.7	95.7*	17.5	8.4	17.4
O=C(Nc1ccc(F)cc1)N1CCCCN2[C@H](CO)[C@H](c3ccc(-c4cccc(F)c4)cc3)[C@H]2C1	48.8	-25.5	·	-0.3	·	·	·	·
COc1ccc(CN(C)C[C@H]2OCCCC[C@@H](C)Oc3ccc(NC(=O)Nc4ccc(F)cc4)cc3C(=O)N([C@H](C)CO)C[C@H]2C)cc1	86.3	-58.4	·	-2.5	·	·	·	·
COc1ccc(S(=O)(=O)Nc2ccc3c(c2)C(=O)N([C@H](C)CO)C[C@@H](C)[C@H](CN(C)S(=O)(=O)c2ccc(OC)cc2)OCCCC[C@H](C)O3)cc1	99.8*	-73.8	0.3	-0.5	107.4*	61.5	17.6	4.7
C[C@H]1CCCCO[C@@H](CN(C)C(=O)NC2CCCCC2)[C@@H](C)CN([C@@H](C)CO)C(=O)c2cc(NC(=O)Nc3ccc(F)cc3)ccc2O1	108.9*	-45.6	·	-1.6	115.0*	54.8	13.3	5.4
COc1ccc(C#Cc2cnc3c(c2)C(=O)N([C@@H](C)CO)C[C@@H](C)[C@@H](CN(C)C(=O)CC2CC2)O3)cc1	56.4	-59.5	-0.2	-1.7	·	·	·	·
CC(C)(C)C(=O)CSc1nnc(-c2ccncc2)n1-c1ccc(Br)cc1	·	·	-0.1	·	·	·	·	·
SMILES	T cruzi growth-1	Pf Dd2 inh	IDH1 mut inh	GASC1 inh	T cruzi growth-2	T cruzi growth-3	NIH3T3 tox	NIH3T3 tox 2
CN1c2ccc(-c3ccccc3)cc2[C@H]2[C@H](CCN2C(=O)Cc2cccnc2)[C@@H]1CO	107.3*	9.3	·	2.3	110.7*	96.6*	-24.0	-13.1
C[C@@H]1CCCCO[C@H](CN(C)S(=O)(=O)c2ccc(Cl)cc2)[C@@H](C)CN([C@@H](C)CO)C(=O)c2cc(NS(=O)(=O)c3ccc(Cl)cc3)ccc2O1	·	-68.5	0.6	0.0	·	·	·	·
C[C@@H]1CCCCO[C@@H](CN(C)Cc2ccc(Cl)c(Cl)c2)[C@@H](C)CN([C@H](C)CO)C(=O)c2cc(NS(=O)(=O)c3cccs3)ccc2O1	114.9*	4.3	1.4	-0.8	96.7*	83.5	-3.7	49.5*
C[C@H]1CN([C@@H](C)CO)C(=O)c2cc(C3=CCCCC3)cnc2O[C@H]1CN(C)Cc1cccc(F)c1	110.3*	-4.1	-0.4	-1.5	105.4*	5.9	21.9	34.7*
COc1ccccc1NC(=O)N1CCCCN2[C@H](CO)[C@H](c3ccc(-c4ccccc4)cc3)[C@H]2C1	108.1*	-53.4	·	·	108.5*	74.1	23.0	105.4*
O=C(C[C@@H]1CC[C@H]2[C@@H](COC[C@H](O)CN2Cc2ccc(Cl)cc2)O1)Nc1nccs1	19.6	-29.8	·	-1.7	·	·	·	·

Source: PubChem (Broad Institute)
